Results reported in ChEMBL document CHEMBL3352502, “A dual inhibitor of matrix metalloproteinases and a disintegrin and metalloproteinases, [¹⁸F]FB-ML5, as a molecular probe for non-invasive MMP/ADAM-targeted imaging” (Bioorg Med Chem, 2015).

Key:
[1] = molecular target: Macrophage metalloelastase (Homo sapiens, UniProt P39900); assay: Inhibition of human recombinant MMP12 catalytic domain Mca-Pro-Leu-Gly-Leu-Dpa-Ala-Arg-NH2 fluorogenic substrate
How it was run: (§1)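 Recombinant human catalytic domains (MMP-2; MMP-9 lacking fibronectin type II insert and MMP-12, both E. coli-expressed) at 10 ng per well with fluorogenic substrate. Buffer: 50 mM Tris pH 7.4, 0.2 M NaCl, 10 mM CaCl₂, ZnCl₂, 0.05% v/v Brij-35. Fluorescence rise (ex 320/em 440 nm) read for 15 min at 20 °C over inhibitor series up to 1000 nM (or 100 µM). IC50 by sigmoidal fit, triplicate.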

[2] = molecular target: Matrix metalloproteinase-9 (Homo sapiens, UniProt P14780); assay: Inhibition of human recombinant MMP9 catalytic domain using Mca-Pro-Leu-Gly-Leu-Dpa-Ala-Arg-NH2 fluorogenic substrate; how it was run: as §1
[3] = molecular target: 72 kDa type IV collagenase (Homo sapiens, UniProt P08253); assay: Inhibition of human recombinant MMP2 catalytic domain using Mca-Pro-Leu-Gly-Leu-Dpa-Ala-Arg-NH2 fluorogenic substrate; how it was run: as §1
Heart [4] = assay: Drug uptake in HT1080 cells xenografted mouse heart after 90 mins in presence of non-radioactive ML5; type: ADME, cell-based, HT-1080; conditions: in vivo, 1.5 h
How it was run: (§2)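 Male BALB/c nu/nu mice, 7–8 weeks old, were given (2–2.5)×10⁶ HT1080 cells s.c. in the right shoulder in Matrigel/EMEM (1:1). They were used 14–21 days later at tumor volume 0.3–0.6 mL. [¹⁸F]FB-ML5 was given alone or co-injected with 2.5 mg/kg ML5. Tissues were weighed and gamma-counted. SUVmean = tissue MBq/g ÷ (injected MBq/body weight g). n = 6 per group, mean ± SD, unpaired t-test.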

Plasma [5] = assay: Drug uptake in HT1080 cells xenografted mouse plasma after 90 mins; type: ADME, cell-based, HT-1080; conditions: in vivo, 1.5 h; how it was run: as §2
Liver [6] = assay: Drug uptake in HT1080 cells xenografted mouse liver after 90 mins in presence of non-radioactive ML5; type: ADME, cell-based, HT-1080; conditions: in vivo, 1.5 h; how it was run: as §2
[7] = Drug uptake in HT1080 cells xenografted mouse assessed as bone to plasma ratio after 90 mins in presence of non-radioactive ML5; type: ADME, cell-based, HT-1080; conditions: bone and plasma
How it was run: (§3)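 Same HT1080 subcutaneous xenograft in male BALB/c nude mice. The tracer was co-injected with 2.5 mg/kg non-radioactive ML5 and scanned for 90 min. Organs and plasma were gamma-counted ex vivo at 90 min p.i. The tissue/plasma SUV_mean ratio was calculated. n = 6, mean SD, unpaired two-sided t-test against the group without ML5.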

[8] = Drug uptake in HT1080 cells xenografted mouse assessed as large intestine to plasma ratio after 90 mins; type: ADME, cell-based, HT-1080; conditions: large intestine and plasma
How it was run: (§4)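 Male BALB/c nude mice, 7–8 weeks, with (2–2.5)×10⁶ HT1080 cells in Matrigel/EMEM injected subcutaneously into the right shoulder. Tracer injected when tumors reached 0.3–0.6 mL (14–21 days), followed by a 90 min microPET scan. Ex vivo: organs and plasma gamma-counted at 90 min p.i. SUV_mean for each tissue divided by plasma SUV_mean. n = 6, mean SD.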

[9] = Drug uptake in HT1080 cells xenografted mouse assessed as tumor to plasma ratio after 90 mins; type: ADME, cell-based, HT-1080; conditions: tumor and plasma; how it was run: as §4
[10] = Drug uptake in HT1080 cells xenografted mouse assessed as tumor to plasma ratio after 90 mins in presence of non-radioactive ML5; type: ADME, cell-based, HT-1080; conditions: tumor and plasma; how it was run: as §3
[11] = Drug uptake in HT1080 cells xenografted mouse assessed as bone to plasma ratio after 90 mins; type: ADME, cell-based, HT-1080; conditions: bone and plasma; how it was run: as §4
Heart [12] = assay: Drug uptake in HT1080 cells xenografted mouse heart after 90 mins; type: ADME, cell-based, HT-1080; conditions: in vivo, 1.5 h; how it was run: as §2
Tumour [13] = assay: Drug uptake in HT1080 cells xenografted mouse tumor after 90 mins; type: ADME, Neoplasm, HT-1080; conditions: in vivo, 1.5 h; how it was run: as §2
[14] = Drug uptake in HT1080 cells xenografted mouse assessed as liver to plasma ratio after 90 mins in presence of non-radioactive ML5; type: ADME, cell-based, HT-1080; conditions: liver and plasma; how it was run: as §3
Plasma [15] = assay: Drug uptake in HT1080 cells xenografted mouse plasma assessed as parent compound after 90 mins; type: ADME, cell-based, HT-1080; conditions: in vivo, 1.5 h
How it was run: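 Parent fraction in plasma of control HT1080-bearing mice at 90 min p.i. Plasma (250 µL) was deproteinized with 750 µL ACN, centrifuged 3 min at 3000 rpm and filtered (0.22 µm). Analysed by semi-preparative reverse-phase HPLC with radioactivity detection; % intact tracer of total plasma radioactivity, n = 2.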

Tumour [16] = assay: Drug uptake in HT1080 cells xenografted mouse tumor after 90 mins in presence of non-radioactive ML5; type: ADME, Neoplasm, HT-1080; conditions: in vivo, 1.5 h; how it was run: as §2
Lung [17] = assay: Drug uptake in HT1080 cells xenografted mouse lung after 90 mins; type: ADME, cell-based, HT-1080; conditions: in vivo, 1.5 h; how it was run: as §2
[18] = Octanol-water partition coefficient, log P of the compound; type: physicochemical
How it was run: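 About 5 kBq [¹⁸F]FB-ML5 in saline was mixed with 495 µL PBS pH 7.4 and 500 µL n-octanol. Vortexed 5 min, centrifuged 5 min at 3000 rpm, then 100 µL of each layer gamma-counted. logP = log₁₀(cpm octanol/cpm aqueous), triplicate.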

Plasma [19] = assay: Drug uptake in HT1080 cells xenografted mouse plasma after 90 mins in presence of non-radioactive ML5; type: ADME, cell-based, HT-1080; conditions: in vivo, 1.5 h; how it was run: as §2
Intestine [20] = assay: Drug uptake in HT1080 cells xenografted mouse small intestine after 90 mins; type: ADME, cell-based, HT-1080; conditions: in vivo, 1.5 h; how it was run: as §2
[21] = Drug uptake in HT1080 cells xenografted mouse assessed as heart to plasma ratio after 90 mins; type: ADME, cell-based, HT-1080; conditions: heart and plasma; how it was run: as §4
[22] = Drug uptake in HT1080 cells xenografted mouse assessed as liver to plasma ratio after 90 mins; type: ADME, cell-based, HT-1080; conditions: liver and plasma; how it was run: as §4
Liver [23] = assay: Drug uptake in HT1080 cells xenografted mouse liver after 90 mins; type: ADME, cell-based, HT-1080; conditions: in vivo, 1.5 h; how it was run: as §2
Bone [24] = assay: Drug uptake in HT1080 cells xenografted mouse bone after 90 mins in presence of non-radioactive ML5; type: ADME, cell-based, Bone element, HT-1080; conditions: in vivo, 1.5 h; how it was run: as §2
Intestine [25] = assay: Drug uptake in HT1080 cells xenografted mouse large intestine after 90 mins; type: ADME, cell-based, HT-1080; conditions: in vivo, 1.5 h; how it was run: as §2
[26] = Drug uptake in HT1080 cells xenografted mouse assessed as large intestine to plasma ratio after 90 mins in presence of non-radioactive ML5; type: ADME, cell-based, HT-1080; conditions: large intestine and plasma; how it was run: as §3
[27] = Drug uptake in HT1080 cells xenografted mouse assessed as heart to plasma ratio after 90 mins in presence of non-radioactive ML5; type: ADME, cell-based, HT-1080; conditions: heart and plasma; how it was run: as §3
Lung [28] = assay: Drug uptake in HT1080 cells xenografted mouse lung after 90 mins in presence of non-radioactive ML5; type: ADME, cell-based, HT-1080; conditions: in vivo, 1.5 h; how it was run: as §2
Bone [29] = assay: Drug uptake in HT1080 cells xenografted mouse bone after 90 mins; type: ADME, cell-based, Bone element, HT-1080; conditions: in vivo, 1.5 h; how it was run: as §2
Intestine [30] = assay: Drug uptake in HT1080 cells xenografted mouse large intestine after 90 mins in presence of non-radioactive ML5; type: ADME, cell-based, HT-1080; conditions: in vivo, 1.5 h; how it was run: as §2

Matrix metalloproteinase-9, sequence (P14780 whole entry, the tested form may be a part): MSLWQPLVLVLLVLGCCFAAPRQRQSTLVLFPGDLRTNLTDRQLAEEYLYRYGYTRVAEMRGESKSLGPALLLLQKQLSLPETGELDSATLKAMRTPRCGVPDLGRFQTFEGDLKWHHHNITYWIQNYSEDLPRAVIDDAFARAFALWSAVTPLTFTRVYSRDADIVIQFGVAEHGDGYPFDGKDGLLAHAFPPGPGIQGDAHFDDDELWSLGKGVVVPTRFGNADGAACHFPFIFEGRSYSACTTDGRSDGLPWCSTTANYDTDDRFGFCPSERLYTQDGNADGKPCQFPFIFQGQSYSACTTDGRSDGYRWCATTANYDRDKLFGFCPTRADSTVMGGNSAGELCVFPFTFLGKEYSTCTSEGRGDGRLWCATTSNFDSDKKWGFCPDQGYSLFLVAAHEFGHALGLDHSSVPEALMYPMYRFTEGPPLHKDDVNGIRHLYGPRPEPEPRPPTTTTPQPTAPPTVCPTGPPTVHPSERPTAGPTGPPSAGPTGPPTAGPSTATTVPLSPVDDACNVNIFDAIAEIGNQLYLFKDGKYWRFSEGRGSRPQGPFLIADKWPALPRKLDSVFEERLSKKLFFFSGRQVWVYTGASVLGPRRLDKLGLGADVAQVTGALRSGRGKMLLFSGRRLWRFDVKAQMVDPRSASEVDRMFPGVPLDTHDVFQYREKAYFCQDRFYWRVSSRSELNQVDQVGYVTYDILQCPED
72 kDa type IV collagenase, sequence (P08253 whole entry, the tested form may be a part): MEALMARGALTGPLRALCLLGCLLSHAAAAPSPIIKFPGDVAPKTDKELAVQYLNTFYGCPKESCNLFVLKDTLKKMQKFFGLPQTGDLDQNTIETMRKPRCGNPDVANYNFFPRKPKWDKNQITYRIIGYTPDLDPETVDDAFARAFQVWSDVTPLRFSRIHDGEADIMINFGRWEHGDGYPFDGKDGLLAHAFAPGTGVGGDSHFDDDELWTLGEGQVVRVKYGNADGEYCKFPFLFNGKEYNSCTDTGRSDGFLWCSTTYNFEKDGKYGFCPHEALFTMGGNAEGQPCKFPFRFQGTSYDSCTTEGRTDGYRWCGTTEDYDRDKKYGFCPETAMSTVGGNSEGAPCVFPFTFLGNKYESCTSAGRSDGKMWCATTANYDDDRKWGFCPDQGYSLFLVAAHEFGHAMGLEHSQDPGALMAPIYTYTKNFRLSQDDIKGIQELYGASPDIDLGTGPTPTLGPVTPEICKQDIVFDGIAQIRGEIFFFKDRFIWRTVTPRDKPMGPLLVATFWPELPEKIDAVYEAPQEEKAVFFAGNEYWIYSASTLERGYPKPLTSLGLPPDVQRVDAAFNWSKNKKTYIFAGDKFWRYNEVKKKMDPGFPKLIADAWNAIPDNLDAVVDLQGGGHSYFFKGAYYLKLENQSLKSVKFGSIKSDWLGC
Macrophage metalloelastase, sequence (P39900 whole entry, the tested form may be a part): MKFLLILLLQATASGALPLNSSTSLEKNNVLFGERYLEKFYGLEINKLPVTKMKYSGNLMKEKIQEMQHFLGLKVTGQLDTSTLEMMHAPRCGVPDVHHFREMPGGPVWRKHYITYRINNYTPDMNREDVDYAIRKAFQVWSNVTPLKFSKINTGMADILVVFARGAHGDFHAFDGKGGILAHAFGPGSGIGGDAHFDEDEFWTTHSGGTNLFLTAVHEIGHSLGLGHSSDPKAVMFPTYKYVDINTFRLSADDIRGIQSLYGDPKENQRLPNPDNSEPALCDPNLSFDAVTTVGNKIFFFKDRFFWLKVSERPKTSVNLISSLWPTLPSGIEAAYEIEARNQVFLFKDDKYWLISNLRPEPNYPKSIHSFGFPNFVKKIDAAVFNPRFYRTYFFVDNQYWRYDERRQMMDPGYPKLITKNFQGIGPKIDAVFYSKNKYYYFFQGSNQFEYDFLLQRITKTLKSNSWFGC

**Q.** Which IC50 [1] does the source give for `CC(C)C[C@H](CC(=O)NO)C(=O)N[C@@H](Cc1ccccc1)C(=O)N[C@@H](CCCCN)C(N)=O` here?
**A.** 2 nM

**Q.** What about the IC50 [2] of the same compound?
**A.** 19.5 nM

**Q.** What about the IC50 [3] of the same compound?
**A.** 7.4 nM

**Q.** Which results are given for `CC(C)C[C@H](CC(=O)NO)C(=O)N[C@@H](Cc1ccccc1)C(=O)N[C@@H](CCCCNC(=O)c1ccc(F)cc1)C(N)=O`?
**A.** IC50 [1]: 138 nM; IC50 [2]: 31.5 nM; IC50 [3]: 12.5 nM

**Q.** For `CC(C)C[C@H](CC(=O)NOC(=O)c1ccc(F)cc1)C(=O)N[C@@H](Cc1ccccc1)C(=O)N[C@@H](CCCCNC(=O)c1ccc(F)cc1)C(N)=O`, which IC50 [2] is on record?
**A.** 1490 nM

**Q.** What does the source list for `CC(C)C[C@H](CC(=O)NO)C(=O)N[C@@H](Cc1ccccc1)C(=O)N[C@@H](CCCCNC(=O)c1ccc([18F])cc1)C(N)=O`?
**A.** SUV (Heart [4]): 0.043; SUV (Plasma [5]): 0.238; SUV (Liver [6]): 2; Kp at 1.5 h [7]: 0.09; Kp at 1.5 h [8]: 7.83; Kp at 1.5 h [9]: 0.597; Kp at 1.5 h [10]: 0.231; Kp at 1.5 h [11]: 0.179; SUV (Heart [12]): 0.111; SUV (Tumour [13]): 0.145; Kp at 1.5 h [14]: 10.9; Drug uptake (Plasma [15]): 23.2%; SUV (Tumour [16]): 0.041; SUV (Lung [17]): 0.254; logP [18]: 1.11; SUV (Plasma [19]): 0.185; SUV (Intestine [20]): 5.207; Kp at 1.5 h [21]: 0.482; Kp at 1.5 h [22]: 19.2; SUV (Liver [23]): 4.58; SUV (Bone [24]): 0.017; SUV (Intestine [25]): 1.8; Kp at 1.5 h [26]: 14.8; Kp at 1.5 h [27]: 0.235; SUV (Lung [28]): 0.106; SUV (Bone [29]): 0.041; SUV (Intestine [30]): 2.75
